# Fam108B inh – blocks mouse Fam108B hydrolase in RBBP9 counter-screen | recombinant Fam108B, FP-Rh probe fluorescence polarization | 300,000 compounds, 0.33% hits | inhibition, % at 9.51 µM;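 active = inhibition above the screen mean inhibition plus 3 SD, computed separately per campaign, cut at about 18% in these data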;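 note: inhibitors lower polarization as less probe binds the enzyme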
# RBBP9 inh – inhibitors of human serine hydrolase RBBP9 | O75884 | recombinant RBBP9, FP-Rh probe fluorescence polarization | inhibition, % at 7.94 µM | 220,000 compounds, 0.2% hits | AID 1515;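 active = inhibition above the campaign mean of all tested compounds plus 3 SD, cut at about 14% in these data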
# Target sequence (O75884 whole entry, looked up): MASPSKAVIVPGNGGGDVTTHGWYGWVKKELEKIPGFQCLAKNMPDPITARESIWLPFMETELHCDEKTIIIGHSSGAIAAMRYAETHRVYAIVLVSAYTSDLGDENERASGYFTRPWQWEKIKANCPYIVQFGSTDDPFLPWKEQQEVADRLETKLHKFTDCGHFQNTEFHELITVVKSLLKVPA
#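 Assay system: recombinant human RBBP9; Reagent: Serine-hydrolase probe FP-Rh, 375 nM pre-mixing; Doses: 7.94 µM single dose, 0.794% DMSO; Incubation: 30 min then 45 min, 25 °C; Detection: fluorescence polarization (mP), excitation 525 nm, emission 598 nm; Evaluation: percent inhibition from mP, scaled between DMSO and no-protein wells.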
# LYPLA2 inh – counter-screen for PME1 inhibitors: inhibitors of human LYPLA2; inhibition, % at 5.9 µM; 320,000 compounds, 0.38% hits; O95372; recombinant LYPLA2, FP-Rh probe fluorescence polarization;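 active = inhibition above the screen-wide mean plus 3 SD, limit set per campaign, cut at about 26% in these data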
# Target sequence (O95372 whole entry, looked up): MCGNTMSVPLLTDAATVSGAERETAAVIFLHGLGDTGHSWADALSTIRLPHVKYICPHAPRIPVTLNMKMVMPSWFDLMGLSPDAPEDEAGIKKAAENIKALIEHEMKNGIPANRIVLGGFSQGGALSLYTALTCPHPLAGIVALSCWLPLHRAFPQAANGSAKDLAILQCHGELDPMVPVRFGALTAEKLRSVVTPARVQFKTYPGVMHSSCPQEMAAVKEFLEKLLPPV
# LYPLA1 inh – counter-screen for PME1 inhibitors: inhibitors of human LYPLA1. O75608. recombinant LYPLA1, FP-Rh probe fluorescence polarization. inhibition, % at 5.9 µM. 320,000 compounds, 0.16% hits. AID 2174;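 active = inhibition above the mean of all tested compounds plus 3 SD, set per campaign, cut at about 14% in these data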;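 note: inhibitors block serine hydrolase probe labeling of LYPLA1 so polarization falls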
# Target sequence (O75608 whole entry, looked up): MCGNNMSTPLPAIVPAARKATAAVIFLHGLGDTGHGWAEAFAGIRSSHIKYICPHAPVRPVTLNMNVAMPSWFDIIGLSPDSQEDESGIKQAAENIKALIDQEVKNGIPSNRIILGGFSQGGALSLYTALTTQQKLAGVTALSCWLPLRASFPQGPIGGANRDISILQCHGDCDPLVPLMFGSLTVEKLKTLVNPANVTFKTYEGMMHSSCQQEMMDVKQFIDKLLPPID
# PME-1 primary – blocks human protein phosphatase methylesterase 1 | Q9Y570 | 320,000 compounds, 0.53% hits | inhibition, % at 5.9 µM | AID 2130 | recombinant PME-1, FP-Rh probe fluorescence polarization;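 active = inhibition above the campaign mean of all compounds plus 3 SD, cut at about 26% in these data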;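 note: competitive labeling of PME-1 active site by serine hydrolase directed probe; inhibitors block probe labeling so polarization falls and inhibition rises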
# Numbers stand for hits; . = inactive; / = no result shown. Hits are enriched below; roughly 0.99% of the tested compounds scored in any of these assays.
SMILES,Fam108B inh,RBBP9 inh,LYPLA2 inh,LYPLA1 inh,PME-1 primary
CCOC(=O)c1ccc(NC(=O)Nc2ccc(OC)c(OC)c2)cc1,.,.,.,.,.
Cn1cc(CN2CCN(Cc3ccccc3)C(CCO)C2)c(-c2ccccc2)n1 (stereo not drawn),.,.,.,.,.
COc1ccc(S(=O)(=O)N2CCC(CN3C(=O)c4cccc5cccc(c45)C3=O)CC2)cc1,.,.,.,.,.
O=C(CN1CCOCC1)N/N=C/c1c(O)ccc2ccccc12,.,/,.,.,.
CN(c1ccccc1N(C)S(=O)(=O)c1ccccc1)S(=O)(=O)c1ccccc1,.,/,.,.,.
COc1ccc(-c2[nH]c(-c3ccc(SC)cc3)nc2SCC(=O)Nc2nccs2)cc1,35.5,.,.,.,70.2
CCC(C)NS(=O)(=O)c1ccc(S(=O)(=O)N2CC=C(c3ccc(F)cc3)CC2)cc1 (stereo not drawn),.,.,.,.,.
CCC(C)c1ccc(S(=O)(=O)N2CCN(C(=O)COc3ccc4c(C)cc(=O)oc4c3)CC2)cc1 (stereo not drawn),.,.,.,.,37.8
O=C(CNc1ccccc1)N/N=C/c1c(O)ccc2ccccc12,.,/,.,.,38.0
C=CCOc1c(OC)cc(/C=N/Nc2cccc(C(=O)O)c2)c(Br)c1Br,25.4,.,.,.,46.2
Cc1cc(/C=C(\C#N)c2nc3ccccc3[nH]2)c(C)n1C,.,.,.,.,.
Cc1ccc(Nc2nnc(-c3ccc(N4CCOCC4)c([N+](=O)[O-])c3)c3ccccc23)cc1,.,.,.,.,48
Cc1nn(-c2ccccc2)c(Cl)c1/C=N/Nc1ccc(Cl)c(C(=O)O)c1,.,.,.,.,.
CN1CCC(OC(=O)c2ccccc2)CC1,26.0,/,.,.,.
Cc1ccccc1-c1nc2ccccc2[nH]1,.,.,.,.,.
O=C(NN1C(=O)/C(=C/C=C/c2ccccc2)SC1=S)c1ccncc1,.,.,.,.,.
COC(=O)c1ccc(NC(=O)Nc2ccc(OC)cc2)cc1,.,.,.,.,29
N#Cc1ccc(Nc2nc(-c3ccc(O)cc3O)cs2)cc1C(F)(F)F,/,/,.,.,60.8
Oc1ccc(-c2csc(Nc3ncccn3)n2)c(O)c1,.,.,.,.,.
CC(C)(C)c1ccc(OCC(=O)NNC(=S)NC(=O)c2ccccc2[N+](=O)[O-])c(Br)c1,.,.,26.7,.,.
O=C(O)c1ccc(N/N=C/c2ccc(OC(=O)c3cccc(Cl)c3)cc2)cc1,.,.,41.2,.,40.6
Cc1ccc(C(=O)Nc2cccc(NC(=O)c3cccs3)c2)c(C)c1,.,/,.,.,.
N#CCC(=O)Nc1ccc(C(=O)OCC(=O)Nc2ccccc2Sc2ccccc2)cc1,.,.,.,.,34
CC(C)(C)NC(=O)CCN(/N=C/c1ccc([N+](=O)[O-])o1)C1=NS(=O)(=O)c2ccccc21,.,.,.,.,.
Cc1ccc(O)c(CP(=O)(c2ccccc2)c2ccccc2)c1,.,.,.,.,.
SMILES,Fam108B inh,RBBP9 inh,LYPLA2 inh,LYPLA1 inh,PME-1 primary
Cc1ccc(C)c(NC(=O)COC(=O)c2cc3ccccc3oc2=O)c1,/,/,.,.,27.4
O=C1NC(=O)C2(CCCc3ccccc32)N1 (stereo not drawn),.,/,.,.,.
O=C(O)CC/C(=C\c1ccc(N2CCCC2)c([N+](=O)[O-])c1)c1nc2ccccc2s1,.,.,.,.,40
COc1ccc(/C=c2\s/c(=C/C(=O)c3ccc(C)cc3)[nH]c2=O)c(OC)c1,.,.,.,.,27.0
CCOc1ccc2nc(SCC(=O)Nc3ccc4c(c3)OCCO4)[nH]c2c1,.,.,.,.,27.4
COc1ccc(C)cc1Nc1n[n+](-c2ccccc2)c(-c2ccc(SC)cc2)s1,.,/,.,.,.
CC(C)(C)n1nc2c(c1NC(=O)COc1ccc(F)cc1)CS(=O)(=O)C2,.,/,.,.,.
Cc1ccc(C(=O)CSC2=C(C#N)C(c3ccco3)C3=C(CCCC3=O)N2)cc1 (stereo not drawn),.,.,.,.,32
Cc1ccc(S(=O)(=O)CCSc2cccc(C(=O)Nc3ccccc3C(=O)O)c2)cc1,.,.,.,.,35.6
Cc1cccc(Nc2nnc(SC/C(O)=C(\C#N)c3nc4ccccc4[nH]3)s2)c1C,.,.,.,.,81.9
Oc1ccc(/C=N/N=C/c2ccc(O)c(O)c2)cc1O,.,/,.,.,.
c1ccc(Cc2nnc3n2N=C(c2ccccc2)CS3)cc1,.,.,.,.,.
CCCCOC(=O)c1ccc(NC(=O)Nc2ccc(OC)c(OC)c2)cc1,.,.,.,.,40
Cc1cc(C(=O)CSc2nc(N)cc(N)n2)c(C)n1-c1cccc(C(F)(F)F)c1,.,.,.,.,29
CN(Cc1ccc(Cl)cc1Cl)C(=O)CNC(=O)c1ccc2c(c1)OCO2,.,/,.,.,.
Fc1cccc2sc(Nc3nnc(-c4ccccc4)o3)nc12,.,.,.,.,28
COc1ccc(N2CCN(C(=O)c3ccc(COc4ccc5c(C)cc(=O)oc5c4)cc3)CC2)cc1,.,.,63.1,.,.
COc1ccccc1N1CCN(C(=O)NC23CC4CC(CC(C4)C2)C3)CC1,.,.,.,.,.
Cc1cc(C)n(C(=O)Cn2nc([N+](=O)[O-])c(Br)c2C)n1,.,.,.,.,.
Cn1cnnc1SC/C(O)=C(\C#N)c1nc2ccccc2[nH]1,.,.,.,.,.
COc1ccc(-c2cc(-c3ccccc3O)[nH]n2)cc1OC,.,.,.,.,.
C/C(CCC(=O)O)=N/Nc1ccc([N+](=O)[O-])cc1[N+](=O)[O-],.,.,.,.,.
COc1ccc(N2CCN(CCCNC(=O)CCCn3c(=O)[nH]c4ccsc4c3=O)CC2)cc1,.,.,.,.,.
CCN1CCOC(CC(=O)Nc2ccc([N+](=O)[O-])cc2)C1=O (stereo not drawn),.,.,.,.,.
Brc1ccc(N=NNc2ccccc2)cc1,.,/,.,.,32.9
SMILES,Fam108B inh,RBBP9 inh,LYPLA2 inh,LYPLA1 inh,PME-1 primary
CCc1nnc(NC(=O)CSc2nc(C)c3c(c2C#N)CCCC3)s1,.,.,.,.,33.5
Cc1[nH]c2ccccc2c1/C=C/c1nc2ccccc2c(=O)n1CCO,.,.,.,.,70
CCN(CC(=O)Nc1c(F)cccc1F)C(=O)CCc1ccc(OC)cc1,.,.,.,.,41
Cc1cc(C(=O)N2CCCC(C(=O)c3cc(F)ccc3F)C2)c(C)o1 (stereo not drawn),.,.,.,.,.
O=C(N/N=C/c1c(O)ccc2ccccc12)Nc1ccccc1,.,/,.,.,28.0
O=C(O)c1cc(NN=Nc2ccc(Br)cc2)cc([N+](=O)[O-])c1,.,.,.,.,39.8
NNc1nc2cc3c(cc2s1)OCCO3,.,/,.,.,39.2
CC/C(Cc1ccccc1)=N/NC(=O)c1cccc(Br)c1,.,.,.,.,.
CCN(CC)C(=O)CSc1nc2c(sc(=S)n2-c2ccccc2)c(=O)n1Cc1ccco1,.,.,.,.,63.1
Cc1cccc(C(=O)NC(=S)Nc2ccc(Cc3ccncc3)cc2)c1,.,.,.,.,.

# Screening data deposited in PubChem by The Scripps Research Institute Molecular Screening Center.
